Measurements taken from ChEMBL document CHEMBL3259516, “Structure-based design and synthesis of bicyclic fused-pyridines as MEK inhibitors” (Bioorg Med Chem Lett, 2014).

Assays:
[1] = biological target: T1, Dual specificity mitogen-activated protein kinase kinase 1 (Homo sapiens, UniProt Q02750); test: Inhibition of MEK1 (unknown origin)
[2] = biological target: T1, Dual specificity mitogen-activated protein kinase kinase 1; test: Inhibition of MEK1 in human COLO205 cells; type: cell-based, COLO 205
[3] = Half life in rat at 5 mg/kg, po; type: ADME, organism-based; design: dose 5 mg/kg, route oral; conditions: in vivo
[4] = Plasma protein binding in human; type: ADME, cell-free; conditions: read-out: PPB (converted)
[5] = Clearance in rat liver microsomes; type: ADME; conditions: read-out: CLH
[6] = AUC in rat at 5 mg/kg, po; type: ADME, organism-based; design: dose 5 mg/kg, route oral; conditions: plasma
[7] = Cmax in beagle dog at 1 mg/kg, po; type: ADME, organism-based, Canis lupus familiaris; design: dose 1 mg/kg, route oral; conditions: in vivo
[8] = AUC in beagle dog at 1 mg/kg, iv; type: ADME, organism-based, Canis lupus familiaris; design: dose 1 mg/kg, route intravenous; conditions: plasma
[9] = Oral bioavailability in beagle dog at 1 mg/kg; type: ADME, organism-based, Canis lupus familiaris; conditions: in vivo
[10] = Half life in beagle dog at 1 mg/kg, po; type: ADME, organism-based, Canis lupus familiaris; design: dose 1 mg/kg, route oral; conditions: in vivo
[11] = Half life in beagle dog at 1 mg/kg, iv; type: ADME, organism-based, Canis lupus familiaris; design: dose 1 mg/kg, route intravenous; conditions: in vivo
[12] = Cmax in rat at 5 mg/kg, po; type: ADME, organism-based; design: dose 5 mg/kg, route oral; conditions: in vivo
[13] = Inhibition of CYP450 (unknown origin) up to 50 uM; type: ADME; conditions: human
[14] = Clearance in human liver microsomes; type: ADME; conditions: read-out: CLH
[15] = AUC in beagle dog at 1 mg/kg, po; type: ADME, organism-based, Canis lupus familiaris; design: dose 1 mg/kg, route oral; conditions: plasma
Mus musculus = test: Toxicity in mouse xenografted with human COLO205 cells assessed as change in body weight at 3 mg/kg, po qd for 14 days; type: organism-based, COLO 205; design: dose 3 mg/kg, route oral; conditions: in vivo, 336 h
Procedure, shortened: (§1)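 Human colorectal Colo-205 xenografts in mice; test agent given by oral gavage at 3.0 mg/kg once daily for 14 days. Tumor growth inhibition scored relative to control, and body weight followed in all animals throughout the study.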

COLO 205 = test: Antitumor activity against human COLO205 cells xenografted in mouse assessed as tumor growth inhibition at 3 mg/kg, po qd for 14 days relative to control; type: functional; conditions: COLO 205, 336 h, read-out: TGI; procedure, shortened: as §1

T1 sequence (Q02750 whole entry): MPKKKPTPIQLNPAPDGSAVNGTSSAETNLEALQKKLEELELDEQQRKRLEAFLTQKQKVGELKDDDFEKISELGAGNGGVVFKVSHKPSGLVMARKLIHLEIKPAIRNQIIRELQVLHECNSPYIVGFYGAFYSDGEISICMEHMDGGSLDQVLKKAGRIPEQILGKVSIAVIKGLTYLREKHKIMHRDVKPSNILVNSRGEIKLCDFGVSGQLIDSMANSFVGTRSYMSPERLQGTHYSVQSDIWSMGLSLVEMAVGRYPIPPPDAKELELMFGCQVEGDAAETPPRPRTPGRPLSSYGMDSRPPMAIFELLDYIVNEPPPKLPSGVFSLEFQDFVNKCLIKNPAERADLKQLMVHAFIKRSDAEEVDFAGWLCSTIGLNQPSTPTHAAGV

Question: For `O=C(NC[C@H](O)CO)c1ncncc1Nc1ccccc1F`, which IC50 [1] is on record?
Answer: > 1000 nM

Question: With `Cn1c(=O)c(F)c(Nc2ccc(I)cc2F)c2c(=O)n(C[C@@H](O)CO)cnc21` [TAK-733] as the compound, how does the IC50 [2] read?
Answer: 6.92 nM

Question: And the IC50 [1]?
Answer: 1.79 nM

Question: With `O=c1c2c(Nc3ccc(I)cc3F)cncc2cnn1C[C@H](O)CO` as the compound, how does the half-life [3] read?
Answer: 5.56 h

Question: What about the fraction unbound [4] of the same compound?
Answer: 0.033

Question: And the microsomal CLint [5]?
Answer: 2.38 µL/min/mg

Question: And the AUC [6]?
Answer: 4.89 µg·h/mL

Question: What about the Cmax [7] of the same compound?
Answer: 0.117 µg/mL

Question: What about the AUC [8] of the same compound?
Answer: 1.19 µg·h/mL

Question: What about the bioavailability [9] of the same compound?
Answer: 43%

Question: What about the half-life [10] of the same compound?
Answer: 4.88 h

Question: What about the half-life [11] of the same compound?
Answer: 3.11 h

Question: And the Cmax [12]?
Answer: 1.08 µg/mL

Question: What about the “inhibition (INH)” value [13] of the same compound?
Answer: Not Active

Question: What about the microsomal CLint [14] of the same compound?
Answer: 1.25 µL/min/mg

Question: And the AUC [15]?
Answer: 0.51 µg·h/mL

Question: And the Activity (Mus musculus)?
Answer: Non-toxic

Question: What about the inhibition in vivo at 3 mg/kg (COLO 205) of the same compound?
Answer: 59.5%
